# Laboratory results: ChEMBL document CHEMBL1151938, “Identification of a beta3-peptide HIV fusion inhibitor with improved potency in live cells” (Bioorg Med Chem Lett, 2009)
# What was measured:
# [1] = Selectivity ratio of CC50 for human MT2 cells to EC50 for HIV1 3B infected human MT2 cells; assay type: ADME, cell-based; details: for selectivity ratio: MT2 cells and HIV1 3B infected MT2 cells, read-out: Ratio CC50/EC50
# Procedure, shortened: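 Ratio of CC50 to EC50. CC50 comes from MTT viability of uninfected MT-2 cells given peptide alone. EC50 comes from MTT survival of MT-2 cells infected with HIV-1 IIIB after 5 days. Both curves used triplicate samples.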
# [2] = system: Human immunodeficiency virus 1; test: Antiviral activity against HIV1 3B infected human MT2 cells assessed as cytoprotection after 5 days by MTT colorimetric method; assay type: functional, organism-based; details: Human immunodeficiency virus 1, 3B, MT2, 120 h
# Procedure, shortened: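 MT-2 human T-cells plated with a range of β-peptide concentrations and cultured with wild-type HIV-1 IIIB for 5 days. Live cells measured by MTT reduction to formazan, read at 595 nm. EC50 is the peptide concentration giving 50% survival of infected cells. Triplicate samples at each concentration.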
# [3] = Cytotoxicity against human MT2 cells by MTT colorimetric method; assay type: cell-based
# Procedure, shortened: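 Uninfected MT-2 cells cultured with a range of β-peptide concentrations, without virus. Viability read by MTT colorimetric assay. CC50 is the concentration giving 50% inhibition of MT-2 cell growth. Triplicate samples at each concentration.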
# [4] = Binding affinity to HIV1 gp41-GCN4-pIQI fusion protein IQN17; parameters: species or system Human immunodeficiency virus 1
# Procedure, shortened: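 β-peptides labeled at the N-terminus with fluorescein-hexanoic acid NHS ester and tested in a direct fluorescence polarization assay against IQN17. IQN17 is a trimeric fusion of 17 gp41 N-terminal residues with a 29-residue isoleucine zipper. KD is taken at 50% binding of IQN17. Binding curves run in triplicate.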
Compound,selectivity ratio [1],EC50 [2] [µM],CC50 [3] [µM],Kd [4] [µM],Ratio CC50/EC50 ([1]; mt2)
CC[C@@](C)(CC(=O)N[C@H](CC(=O)O)CC(=O)NC(C)(C)CC(=O)NC(CC(=O)N[C@@H](CCN)CC(=O)NC(C)(C)CC(=O)N[C@H](CC(=O)NC(CC(=O)O)CC(=O)O)Cc1c[nH]c2ccccc12)Cc1ccccc1Cl)NC(=O)CC(C)(C)NC(=O)C[C@@H](N)CCN (stereo partly specified),3.5,8.8,31,13.3,–
CC[C@@](C)(CC(=O)N[C@H](CC(=O)O)CC(=O)NC(C)(C)CC(=O)NC(CC(=O)N[C@@H](CCN)CC(=O)NC(C)(C)CC(=O)N[C@H](CC(=O)NC(CC(=O)O)CC(=O)O)Cc1c[nH]c2ccccc12)Cc1ccc(I)cc1)NC(=O)CC(C)(C)NC(=O)C[C@@H](N)CCN (stereo partly specified),–,8.9,23,14.1,–
enfuvirtide,–,0.0375,–,–,–
CC[C@@](C)(CC(=O)N[C@H](CC(=O)O)CC(=O)NC(C)(C)CC(=O)NC(CC(=O)N[C@@H](CCN)CC(=O)NC(C)(C)CC(=O)N[C@H](CC(=O)NC(CC(=O)O)CC(=O)O)Cc1c[nH]c2ccccc12)Cc1cccnc1)NC(=O)CC(C)(C)NC(=O)C[C@@H](N)CCN (stereo partly specified),–,> 250,> 250,104,Not Active
CC[C@@](C)(CC(=O)N[C@H](CC(=O)O)CC(=O)NC(C)(C)CC(=O)NC(CC(=O)N[C@@H](CCN)CC(=O)NC(C)(C)CC(=O)N[C@H](CC(=O)NC(CC(=O)O)CC(=O)O)Cc1c[nH]c2ccccc12)Cc1cccc(F)c1)NC(=O)CC(C)(C)NC(=O)C[C@@H](N)CCN (stereo partly specified),–,18,50,15.7,–
CC[C@@](C)(CC(=O)N[C@H](CC(=O)O)CC(=O)NC(C)(C)CC(=O)NC(CC(=O)N[C@@H](CCN)CC(=O)NC(C)(C)CC(=O)N[C@H](CC(=O)NC(CC(=O)O)CC(=O)O)Cc1c[nH]c2ccccc12)Cc1ccc2ccccc2c1)NC(=O)CC(C)(C)NC(=O)C[C@@H](N)CCN (stereo partly specified),–,8.2,23,12.2,–
CC[C@@](C)(CC(=O)N[C@H](CC(=O)O)CC(=O)NC(C)(C)CC(=O)N[C@@H](CC(=O)N[C@@H](CCN)CC(=O)NC(C)(C)CC(=O)N[C@H](CC(=O)NC(CC(=O)O)CC(=O)O)Cc1c[nH]c2ccccc12)Cc1c[nH]c2ccccc12)NC(=O)CC(C)(C)NC(=O)C[C@@H](N)CCN,1.8,56,100,16.5,–
CC[C@@](C)(CC(=O)N[C@H](CC(=O)O)CC(=O)NC(C)(C)CC(=O)NC(CC(=O)N[C@@H](CCN)CC(=O)NC(C)(C)CC(=O)N[C@H](CC(=O)NC(CC(=O)O)CC(=O)O)Cc1c[nH]c2ccccc12)Cc1cccc(C(F)(F)F)c1)NC(=O)CC(C)(C)NC(=O)C[C@@H](N)CCN (stereo partly specified),7.9,19,150,10.2,–
